The values that follow come from ChEMBL document CHEMBL4811308, “Design, synthesis and broad spectrum antibreast cancer activity of diarylindoles via induction of apoptosis in aggressive breast cancer cells” (Bioorg Med Chem, 2021).

The structures appear in SMILES notation. pIC50: −log10 of the molar value. Active and inactive are the calls of the source. The calls are words filed in the database; no cut-off is given here.

Broadly, the pIC50 is the negative decadic logarithm of the IC50, by convention in mol/L.

For one experiment, the system named is MCF7. Kind of experiment: Cytotoxicity against human MCF7 cells assessed as reduction in cell viability incubated for 24 hrs by MTT assay. The note with it: MCF7, 24 h. The class given is functional, cell-based. Summed up:
(§1)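 MTT viability: cells seeded at 1 × 10^4/well, grown 24 h, then exposed to a concentration range of compound for 24 h. MTT (5 mg/mL stock) added for 3 h, formazan dissolved in DMSO, absorbance read at 540 nm.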
On the technique in general: Tetrazolium assays rely on reduction of a dye to a coloured formazan, in cell work by metabolically active cells.

Another experiment deals with MDA-MB-231. Kind of experiment: Cytotoxicity against human MDA-MB-231 cells assessed as reduction in cell viability incubated for 24 hrs by MTT assay. It is filed as functional, cell-based. The note with it: MDA-MB-231, 24 h. In a few lines:
as §1

Another experiment relates to PC-3. Briefly: Cytotoxicity against human PC-3 cells assessed as reduction in cell viability incubated for 24 hrs by MTT assay. It is filed as functional, cell-based. Conditions: PC-3, 24 h. In a few lines: as §1
A further experiment addresses Tubulin (Homo sapiens) (UniProt P68371+Q9H4B7+P0DPH7+P68366+Q13509+Q71U36+P04350+Q3ZCM7+P07437+P68363+Q9BQE3+Q6PEY2+Q13885+Q9BVA1+Q9BUF5). Briefly: Induction of tubulin polymerization (unknown origin) at 10 uM incubated for 1 hr by spectrometric analysis. It is filed as protein-complex assay.
The next experiment deals with HEK293. Kind of experiment: Cytotoxicity against human HEK293 cells assessed as reduction in cell viability incubated for 24 hrs by MTT assay. It is filed as cell-based. Conditions: HEK293, 24 h. Summed up:
as §1

With `COc1ccc2c(c1)cc(-c1cc(OC)c(OC)c(OC)c1)n2Cc1ccc(OCCN(C)C)cc1`, the figures for the pIC50 with MCF7, in the experiment on MDA-MB-231 and in the experiment on PC-3 were 5.18, 5.11 and 5.16, respectively.

Regarding `COc1ccc2c(c1)cc(-c1cc(OC)c(OC)c(OC)c1)n2Cc1ccc(OC(C)CN(C)C)cc1` (stereo unspecified), the figures for the pIC50 in the experiment with MCF7, in the experiment on MDA-MB-231 and in the experiment on PC-3 were 4.83, 4.97 and 4.88, respectively.

As for `COc1ccc2c(c1)cc(-c1cc(OC)c(OC)c(OC)c1)n2Cc1ccc(OCc2ccccc2)cc1`, the pIC50 in the experiment on MCF7, with MDA-MB-231 and in the experiment with PC-3 was below 4.52 each time.

In the case of `COc1ccc2c(c1)c(Cc1ccccc1)c(-c1cc(OC)c(OC)c(OC)c1)n2Cc1ccccc1`, the pIC50 with MCF7, in the experiment on MDA-MB-231 and in the experiment on PC-3 was below 4.52 each time.

As for `COc1ccc(Cc2c(-c3cc(OC)c(OC)c(OC)c3)n(Cc3ccc(OC)cc3)c3ccc(OC)cc23)cc1`, the pIC50 in the experiment with MCF7, with MDA-MB-231 and in the experiment with PC-3 was below 4.52 throughout.

`COc1ccc2c(c1)cc(-c1cc(OC)c(OC)c(OC)c1)n2Cc1ccc(O)cc1`: the pIC50 was below 4.52 in the experiment on MCF7, 4.76 with MDA-MB-231 and below 4.52 in the experiment with PC-3.

With `COc1ccc2c(c1)cc(-c1cc(OC)c(OC)c(OC)c1)n2Cc1ccc(OCCN2CCCCC2)cc1`, the results for the pIC50 in the experiment on MCF7, in the experiment on MDA-MB-231 and in the experiment with PC-3 were 4.67, below 4.52 and 4.66, respectively.

Take `CC(=O)O[C@H]1C(=O)[C@@]2(C)[C@H]([C@H](OC(=O)c3ccccc3)[C@]3(O)C[C@H](OC(=O)[C@H](O)[C@@H](NC(=O)c4ccccc4)c4ccccc4)C(C)=C1C3(C)C)[C@]1(OC(C)=O)CO[C@@H]1C[C@@H]2O` [PACLITAXEL]: the negative-log IC50 (pIC50) is 6.32 with MCF7, 5.80 in the experiment on MDA-MB-231, 5.59 in the experiment on PC-3 and 5.24 with HEK293. In addition, on Tubulin (Homo sapiens), the result was Active.

Consider `COc1ccc2[nH]c(-c3cc(OC)c(OC)c(OC)c3)cc2c1`, for which the pIC50 in the experiment with MCF7, in the experiment with MDA-MB-231 and in the experiment on PC-3 was below 4.52 in each case.

In the case of `COc1ccc2c(c1)cc(-c1cc(OC)c(OC)c(OC)c1)n2Cc1ccc(OCCN2CCCC2)cc1`, the pIC50 with MCF7 is 5.29; in the experiment with MDA-MB-231, 4.91; with PC-3, 5.22.

For `COc1ccc2c(c1)c(Cc1ccc(OCc3ccccc3)cc1)c(-c1cc(OC)c(OC)c(OC)c1)n2Cc1ccc(OCc2ccccc2)cc1`, the pIC50 in the experiment on MCF7, in the experiment on MDA-MB-231 and in the experiment on PC-3 was below 4.52 throughout.

On to `CC/C(=C(\c1ccccc1)c1ccc(OCCN(C)C)cc1)c1ccccc1` [TAMOXIFEN], for which the pIC50 in the experiment with MCF7 is 5.07; in the experiment with PC-3 it was 4.80; with HEK293 it was 4.65.

Take `COc1ccc2c(c1)c(Cc1ccc(O)cc1)c(-c1cc(OC)c(OC)c(OC)c1)n2Cc1ccc(O)cc1`: the pIC50 with MCF7, in the experiment with MDA-MB-231 and in the experiment with PC-3 was below 4.52 in each case.

Take `CCN(CC)CCOc1ccc(Cn2c(-c3cc(OC)c(OC)c(OC)c3)cc3cc(OC)ccc32)cc1`: the pIC50 with MCF7 is 4.53; with MDA-MB-231, 4.88; with PC-3 it was 4.82.

Regarding `COc1ccc(Cn2c(-c3cc(OC)c(OC)c(OC)c3)cc3cc(OC)ccc32)cc1`, the pIC50 in the experiment with MCF7, in the experiment with MDA-MB-231 and with PC-3 was below 4.52 throughout.

Take `CCOC(=O)COc1ccc(Cn2c(-c3cc(OC)c(OC)c(OC)c3)cc3cc(OC)ccc32)cc1`: the pIC50 in the experiment with MCF7, in the experiment with MDA-MB-231 and in the experiment on PC-3 was below 4.52 in each case.

`COc1ccc2c(c1)cc(-c1cc(OC)c(OC)c(OC)c1)n2Cc1ccccc1`: the pIC50 in the experiment with MCF7, in the experiment with MDA-MB-231 and in the experiment on PC-3 was below 4.52 in each case.

As to `COc1ccc2c(c1)c(Cc1ccc(OCCN3CCCC3)cc1)c(-c1cc(OC)c(OC)c(OC)c1)n2Cc1ccc(OCCN2CCCC2)cc1`, the pIC50 with MCF7 is 5.37; in the experiment on MDA-MB-231, 5.02; in the experiment with PC-3, 5.13.
